Assay outcomes: PubChem BioAssay, several laboratories
Only some compounds are listed: those with a hit (about 2.3% of all), similar ones and a draw of the others.
ARFGAP1 inhibitor: rat ARFGAP1 inhibition; Q62848; Arfgap1-stimulated ARF1 GTP hydrolysis, GDP FP detection; inhibition, % at 16.5 µM; 0.26% of 360,000 active; AID 651572;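 active = inhibition above a per-plate limit, mean inhibition of low control wells plus 3 SD, cut at about 25% in these data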
Target sequence (Q62848 1-136 limits assumed): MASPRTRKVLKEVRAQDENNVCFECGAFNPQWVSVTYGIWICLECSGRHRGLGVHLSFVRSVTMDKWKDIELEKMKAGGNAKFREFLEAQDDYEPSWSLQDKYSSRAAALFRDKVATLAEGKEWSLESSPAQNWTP
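Material: rat Arfgap1 GAP domain (His6, aa 1-136), purified enzyme. Also added: human ARF1(Δ1-17)-GTP substrate. Compound dosing: 16.5 µM single point, 1.26% DMSO. Timing: enzyme reaction 120 min at 25 °C after 20 min preincubation. Signal: GDP detection by fluorescence polarization. Read-out basis: percent inhibition of GAP-stimulated GDP formation, scaled between DMSO and no-Arfgap1 medians.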
Calb FLC: C. albicans growth modulation with fluconazole. growth inhibition, % (no concentration beside the values). C. albicans CaCi-2 + fluconazole, Alamar Blue growth, 48 h. AID 1979. 0.57% of 300,000 active;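 active = growth inhibition above about 58% in most replicates, limit read from the data, passing the limit was not always enough; inconclusive = exactly half the replicates above a set limit; inactive = most replicates below a set limit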;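 note: all wells also contain fluconazole at 8 µg/ml as a sub-toxic cotreatment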
ASAP1 GAP inh: ASAP1 ArfGAP inhibition. Q9ULH1. ASAP1-stimulated ARF1 GTP hydrolysis, GDP FP detection. inhibition, % at 16.5 µM. 0.19% of 360,000 active; in the data active = inhibition above about 25%
HGIII-sPLA2 inh: Blocks human group III sPLA2 activity; 0.56% of 370,000 active; QFRET BODIPY PC-A2 liposome hydrolysis, fluorescence; Q9NZ20; inhibition, % at 12.2 µM;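 active = inhibition above mean plus 3 SD of compounds lying within the high and low control bounds, cut at about 19% in these data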
Target sequence (Q9NZ20 whole entry, looked up): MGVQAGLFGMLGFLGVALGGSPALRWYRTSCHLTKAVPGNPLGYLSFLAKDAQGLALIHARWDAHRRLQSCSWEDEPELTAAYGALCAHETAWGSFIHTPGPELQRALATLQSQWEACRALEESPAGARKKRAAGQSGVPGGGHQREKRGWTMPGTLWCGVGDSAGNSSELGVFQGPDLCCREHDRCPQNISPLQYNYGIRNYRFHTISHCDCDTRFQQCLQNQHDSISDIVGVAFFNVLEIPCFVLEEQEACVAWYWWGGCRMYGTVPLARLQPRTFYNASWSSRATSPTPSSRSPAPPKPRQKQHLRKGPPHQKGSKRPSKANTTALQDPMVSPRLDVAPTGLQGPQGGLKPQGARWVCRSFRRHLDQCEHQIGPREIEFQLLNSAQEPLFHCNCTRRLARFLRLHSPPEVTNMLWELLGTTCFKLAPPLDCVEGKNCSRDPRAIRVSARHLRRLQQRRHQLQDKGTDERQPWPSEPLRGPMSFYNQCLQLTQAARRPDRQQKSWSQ
SKKanGAS inh: SKKanGAS growth inhibition; inhibition, % at 7.5 µM; AID 1662; S. pyogenes SKKanGAS, kanamycin growth, BacTiter-Glo, 6 h; 1.3% of 300,000 active;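 active = mean replicate score, as percent of positive control median, at least 50; inconclusive = mean below 50 but one replicate at or above 50; inactive = mean and every replicate below 50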;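 note: strain carries kanamycin resistance gene driven by streptokinase promoter and grows in 40 µg/ml kanamycin; loss of luminescence reflects streptokinase promoter inhibition or plain growth inhibition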
Of the large screens only hits and unclear results are named; the others gave an inactive call.

CC1=CC(C)(C)n2c(O)c(N=N)c3c(C)ccc1c32	none
Cc1cccc(NC(=O)c2cccc3c2-c2ccccc2C3=O)c1C	none (no result: ARFGAP1 inhibitor, Calb FLC, ASAP1 GAP inh, SKKanGAS inh)
CC(C(=O)NC1C(=O)N2C(C(=O)O)=C(CSc3nnnn3C)CSC12)n1cc(Br)cn1 (centres undefined)	SKKanGAS inh 97.4
CCOC(=O)c1ccc(Oc2nc(NC(C)(C)C)nc(N(C)C)n2)cc1	Calb FLC 90.6
CC(=O)NS(=O)(=O)c1ccc(N=c2ssc3c2-c2cc(C)c(C)cc2NC3(C)C)cc1	none
CC(=O)N1CCC(=NNc2nc3ccccc3s2)CC1	Calb FLC 99
O=C(Nc1ccc(C(=O)NCc2ccc(F)cc2)cc1)C1=CSCCO1	SKKanGAS inh 51
CN(Cc1ccccc1)C(=O)OCc1cn(Cc2ccc(Cl)cc2)nn1	none (no result: ARFGAP1 inhibitor, Calb FLC, ASAP1 GAP inh, SKKanGAS inh)
S=C(N/N=C/c1ccc2ncccc2c1)Nc1ccccc1	Calb FLC 88
COc1ccc(/C=C2\SC(=N)N(c3nccs3)C2=O)cc1OC	SKKanGAS inh 89
O=C(O)CN1C(=O)/C(=C\c2cc(Br)ccc2OCc2ccccc2F)SC1=S	SKKanGAS inh 68.1
COCC(=O)Nc1nc2n(n1)C(c1ccccc1Cl)CC(c1ccc(OC)cc1)N2 (centres undefined)	Calb FLC 111
COc1cccc(NS(=O)(=O)c2ccc3c(c2)C2C=CCC2C(c2ccc(C(=O)O)cc2)N3)c1 (centres undefined)	none
C[C@H]1COc2c(N3CCN(C)CC3)c(F)cc3c(=O)c(C(=O)O)cn1c23	SKKanGAS inh 107
COc1ccc(-c2noc(C3CCCN(C(=O)Nc4ccc(Cl)cc4)C3)n2)cc1 (centres undefined)	none (no result: ARFGAP1 inhibitor, Calb FLC, ASAP1 GAP inh, SKKanGAS inh)
Cc1ccccc1NC(=S)NC1CCCC1	none
Cc1ccc(-c2csc(Cc3nc(-c4ccc5c(c4)CCC(=O)N5)cs3)n2)cc1	SKKanGAS inh 70.7
COc1cc(F)ccc1CN1CCC(n2nccc2NC(=O)C2CCOC2)CC1 (centres undefined)	SKKanGAS inh 52
O=C(NS(=O)(=O)c1ccccc1[N+](=O)[O-])[C@H]1O[C@@H](n2ccc(=O)[nH]c2=O)[C@H](O)[C@@H]1O	none (no result: Calb FLC, SKKanGAS inh)
COc1ccc2nc(N3CCCCC3)c(/C=C3\SC(=S)NC3=O)cc2c1	SKKanGAS inh 86.0
Oc1ccc(Br)cc1/C=N/n1c(-c2ccccc2)n[nH]c1=S	none
COC(=O)Cc1nnn2c1[C@H](C)[C@H](c1ccccc1Br)OC[C@@H]2c1ccccc1	none (no result: Calb FLC, SKKanGAS inh)
CCOC(=O)c1cc(-c2ccc(OC(F)F)cc2)nc2c1c(=O)[nH]c(=O)n2C	SKKanGAS inh 100
O=C(C1CCCN1S(=O)(=O)c1ccc(F)cc1)N1CCc2ccccc2C1 (centres undefined)	none (no result: ARFGAP1 inhibitor, Calb FLC, ASAP1 GAP inh, SKKanGAS inh)
CN(C)c1ccc(/C=C/c2ccc3ccccc3n2)cc1	SKKanGAS inh 75.2 (no result: ARFGAP1 inhibitor, ASAP1 GAP inh, HGIII-sPLA2 inh)
O=C1NC(=S)SC1=Cc1ccccc1Cl	none (no result: Calb FLC, SKKanGAS inh)
COc1ccc(C2C(C(=O)c3ccccc3)=C(C)Nc3nc4ccccc4n32)cc1OC (centres undefined)	none
O=C1CC(c2ccc(O)cc2)Oc2cc(O)cc(O)c21 (centres undefined)	none
CC(C)C(=O)NC(NC(=S)Nc1cccc2cccnc12)C(Cl)(Cl)Cl (centres undefined)	none
COc1ccnc(N2CCN(c3ccccc3)CC2)c1C#N	Calb FLC 79
C/C(=N\NC(=S)NCc1ccccc1)c1cccc(Br)c1	SKKanGAS inh 56.2
O=C1NC(=O)/C(=C/c2ccccc2Oc2ccc(Cl)cc2)S1	Calb FLC 79, SKKanGAS inh 57
Cc1cc2oc(=O)cc(CN(C)Cc3ccccc3Cl)c2cc1C	SKKanGAS inh 62
O=C(N/N=C/c1ccccc1O)c1cccc2ccccc12	SKKanGAS inh 106
Cc1cc(C(F)F)nn1CC(=O)NC1C(=O)N2C(C(=O)O)=C(CSc3nnnn3C)CSC12 (centres undefined)	SKKanGAS inh 119.0
NNc1nc2c(F)cccc2s1	none
C=CCc1cccc(/C=N/NC(=O)C(=O)Nc2ccc(C)cc2)c1O	SKKanGAS inh 70.1
C/C(=N\NC(=O)c1cccc(N/N=C(\C)c2ccco2)c1)c1ccco1	none
CC(=NNc1nc2ccccc2s1)c1ncccn1	none (no result: Calb FLC, SKKanGAS inh)
Cn1cccc1CC(=O)NNC(=O)Nc1ccc(Cl)cc1	none
O=C(c1nc2ccc(Cl)cn2c1CN1CCC(CO)CC1)N1CCc2ccccc2C1	SKKanGAS inh 52
CCCOc1ccc(Cc2c(Cl)nc(SC)nc2OC)cc1	SKKanGAS inh 53
C[C@H](O)[C@@H]1C(=O)N2CCc3c([nH]c4c(-c5ccccc5)cccc34)[C@@H]2C[C@@H]1N(C)C(=S)NCCc1ccccc1	none (no result: Calb FLC, SKKanGAS inh)
COc1cc(C=NNc2ccccc2[N+](=O)[O-])cc(OC)c1OC	none (no result: Calb FLC, SKKanGAS inh)
COc1ccc(N2CCN(c3ncccc3C#N)CC2)cc1	none
CCCCCCCCN1C(=O)[C@@H](CC(=O)NCCCOCCCC)C[C@@]2(C(=O)OC)C1=C[C@H](C1CCCC1)O[C@@H]2C	none (no result: Calb FLC, SKKanGAS inh)
O=C(N/N=C1/C(=O)c2cccc3cccc1c23)c1ccc(Cl)cc1	SKKanGAS inh 100
CN(Cc1ccccc1)C(=O)OCc1cn(Cc2cccc(Cl)c2)nn1	none (no result: ARFGAP1 inhibitor, Calb FLC, ASAP1 GAP inh, SKKanGAS inh)
O=C(c1ccc(F)cc1)c1cc2ccc(O)cc2oc1=O	SKKanGAS inh 65.4
N#C/C(=C\c1c[nH]c2ccc(Br)cc12)c1ccccn1	SKKanGAS inh 51
CCCCc1nnc(NC(=O)C(C)Sc2nc(N)cc(=O)[nH]2)s1 (centres undefined)	Calb FLC 76
O=C(Nc1ccc([N+](=O)[O-])cc1)Nc1ccc(Cl)cc1F	SKKanGAS inh 58
CCNc1nc(Oc2ccc(Cl)cc2Cl)cc(C(F)(F)F)n1	none
O=C(CCS(=O)(=O)c1ccccc1)Nc1nc2cc3c(cc2s1)OCCO3	Calb FLC 81.9, SKKanGAS inh 60.6
CCCOc1ccc(C(=O)NCCO)cc1	none
Cc1ccc(-n2nnnc2-c2ccccc2)cc1	none
CCCCCCc1cc2cc(C(=O)OCC)c(=O)oc2cc1O	SKKanGAS inh 56.0
O=C(c1cc2c(s1)CCCCC2)N1CCN(c2ncccn2)CC1	Calb FLC 76
COC(=O)C1CN(Cc2ccccc2)CCS(=O)(=O)N1Cc1ccc(F)cc1 (centres undefined)	none (no result: ARFGAP1 inhibitor, Calb FLC, ASAP1 GAP inh, SKKanGAS inh)
COc1ccc2nc(C)cc(SCC(=O)N/N=C/c3ccc(O)cc3O)c2c1	none
CCC(=O)Oc1ccc(-c2nc(-c3cccnc3)no2)cc1	SKKanGAS inh 55.7
COc1ccc(CN2C(=O)c3ccccc3C(/C=N\OCc3ccc(C)cc3)C2=O)cc1 (centres undefined)	SKKanGAS inh 106
CCCCC(=O)NC(c1ccco1)c1c(O)ccc2ccccc12 (centres undefined)	none
O=C(c1ccc(Cl)cc1)c1cnc(Nc2ccccc2Cl)s1	SKKanGAS inh 75
